Measurements published in ChEMBL document CHEMBL3046654, “Penoxsulam--structure-activity relationships of triazolopyrimidine sulfonamides” (Bioorg Med Chem, 2009).

Tests used:
Echinochloa crus-galli = assay: Post-emergence herbicidal activity against Echinochloa crus-galli (barnyard grass) compound treated as foliar application measured after 2 weeks; assay type: functional
Method in brief: (§1)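 Greenhouse post-emergence foliar screen in 64 cm² pots. Seed treatments were used on some species to aid germination. Plants were grown 7–21 days at 23–29 °C day/22–28 °C night under a 15 h photoperiod. Sprayed at 2–12 cm height and the 1–4 true leaf stage.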

Setaria faberi = assay: Post-emergence herbicidal activity against Setaria faberi (Giant Foxtail) compound treated as foliar application measured after 2 weeks; assay type: functional; method in brief: as §1
Avena fatua = assay: Post-emergence herbicidal activity against Avena fatua compound treated as foliar application measured after 2 weeks; assay type: functional; method in brief: as §1
Amaranthus retroflexus = assay: Post-emergence herbicidal activity against Amaranthus retroflexus compound treated as foliar application measured after 2 weeks; assay type: functional; method in brief: as §1
Abutilon theophrasti = assay: Post-emergence herbicidal activity against Abutilon theophrasti (velvetleaf) compound treated as foliar application measured after 2 weeks; assay type: functional; method in brief: as §1
Alopecurus = assay: Post-emergence herbicidal activity against Alopecurus spp. compound treated as foliar application measured after 2 weeks; assay type: functional; method in brief: as §1
Oryza sativa = assay: Phytotoxicity against Oryza sativa (rice); assay type: organism-based; conditions: in vivo
Xanthium strumarium = assay: Post-emergence herbicidal activity against Xanthium strumarium (cocklebur) compound treated as foliar application measured after 2 weeks; assay type: functional; method in brief: as §1
Sorghum halepense = assay: Post-emergence herbicidal activity against Sorghum halepense (Johnson grass) compound treated as foliar application measured after 2 weeks; assay type: functional; method in brief: as §1
Chenopodium album = assay: Post-emergence herbicidal activity against Chenopodium album compound treated as foliar application measured after 2 weeks; assay type: functional; method in brief: as §1
Veronica hederifolia = assay: Post-emergence herbicidal activity against Veronica hederifolia compound treated as foliar application measured after 2 weeks; assay type: functional; method in brief: as §1
Ipomoea = assay: Post-emergence herbicidal activity against Ipomoea spp. compound treated as foliar application measured after 2 weeks; assay type: functional; method in brief: as §1
Fallopia convolvulus = assay: Post-emergence herbicidal activity against Fallopia convolvulus compound treated as foliar application measured after 2 weeks; assay type: functional; method in brief: as §1
Datura stramonium = assay: Post-emergence herbicidal activity against Datura stramonium compound treated as foliar application measured after 2 weeks; assay type: functional; method in brief: as §1
Helianthus = assay: Post-emergence herbicidal activity against Helianthus spp. compound treated as foliar application measured after 2 weeks; assay type: functional; method in brief: as §1
Digitaria sanguinalis = assay: Post-emergence herbicidal activity against Digitaria sanguinalis (hairy crabgrass) compound treated as foliar application measured after 2 weeks; assay type: functional; method in brief: as §1
Stellaria media = assay: Post-emergence herbicidal activity against Stellaria media compound treated as foliar application measured after 2 weeks; assay type: functional; method in brief: as §1
Ipomoea hederacea = assay: Post-emergence herbicidal activity against Ipomoea hederacea (ivy-leaved morning glory) compound treated as foliar application measured after 2 weeks; assay type: functional; method in brief: as §1

Row | Structure (SMILES) | GR80 (Echinochloa crus-galli) [ppm] | GR80 (Setaria faberi) [ppm] | GR80 (Avena fatua) [ppm] | GR80 (Amaranthus retroflexus) [ppm] | GR80 (Abutilon theophrasti) [ppm] | GR80 (Alopecurus) [ppm] | GR20 (Oryza sativa) [ppm] | GR80 (Xanthium strumarium) [ppm] | GR80 (Sorghum halepense) [ppm] | GR80 (Chenopodium album) [ppm] | GR80 (Veronica hederifolia) [ppm] | GR80 (Ipomoea) [ppm] | GR80 (Fallopia convolvulus) [ppm] | GR80 (Datura stramonium) [ppm] | GR80 (Helianthus) [ppm] | GR80 (Digitaria sanguinalis) [ppm] | GR80 (Stellaria media) [ppm] | GR80 (Ipomoea hederacea) [ppm]
1 | COc1cnc(OC)n2nc(NS(=O)(=O)c3c(OCCCF)cccc3C(F)(F)F)nc12 | 125 | 250 | 250 | 15 | 15 | 250 | > 250 | 15 | 250 | 15 | 15 | 15 | 15 | 15 | 15 | 250 | 15 | 15
2 | COc1cnc(OC)n2nc(NS(=O)(=O)c3ccccc3C(F)(F)F)nc12 | 250 | 435 | 435 | 13 | 13 | 435 | < 1 | 13 | 435 | 13 | 13 | 13 | 13 | 13 | 13 | 435 | 13 | 13
3 | COc1cnc(OC)n2nc(NS(=O)(=O)c3cc(Cl)ccc3Cl)nc12 | 1000 | >1000 | >1000 | 19 | 19 | >1000 | < 2 | 19 | >1000 | 19 | 19 | 19 | 19 | 19 | 19 | >1000 | 19 | 19
4 | COc1cnc(OC)n2nc(NS(=O)(=O)c3cc(Cl)cc(Cl)c3)nc12 | >1000 | >1000 | >1000 | 126 | 126 | >1000 | 62 | 126 | >1000 | 126 | 126 | 126 | 126 | 126 | 126 | >1000 | 126 | 126
5 | COc1cccc(OC)c1S(=O)(=O)Nc1nc2c(OC)cnc(OC)n2n1 | <0.5 | <0.1 | <0.1 | 0.5 | 0.5 | <0.1 | < 0.5 | 0.5 | <0.1 | 0.5 | 0.5 | 0.5 | 0.5 | 0.5 | 0.5 | <0.1 | 0.5 | 0.5
6 | COc1cccc(C(F)(F)F)c1S(=O)(=O)Nc1nc2c(OC)cnc(OC)n2n1 | 1 | 1 | 1 | <0.2 | <0.2 | 1 | 2 | <0.2 | 1 | <0.2 | <0.2 | <0.2 | <0.2 | <0.2 | <0.2 | 1 | <0.2 | <0.2
